Data reported in paper PMC9682045 (Biochemistry and Biophysics Reports, 2022).
Several values for one entry are separate records, joined by “and”; a condition that tells them apart may be missing. Identical values can stand only once.

Assays:
[1] = Cytotoxicity in the HCoV 229E CPE assay; format: cell-based; details: human, MRC5 cells, not infected
How it was run: (§1)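 Uninfected MRC5 human fetal lung fibroblasts seeded at 20,000 cells/well; test compound in cell assay medium as 3-fold serial dilutions to 8 concentrations, duplicate wells. Untreated cell controls run in parallel. Cytotoxicity expressed as percentage viability, with CC50 derived from this.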

[2] = Cytotoxicity in the HCoV 229E qPCR assay; format: cell-based; details: human, MRC5 cells, not infected
How it was run: as §1

HCoV 229E = HCoV 229E qPCR assay in MRC5 cells; format: cell-based, human coronavirus 229E; details: read-out: HCoV 229E qPCR assay EC50, 200 TCID50, 2 days, viral RNA
How it was run: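 MRC5 human fetal lung fibroblasts seeded at 20,000 cells/well received test compound (3-fold serial dilutions to 8 concentrations, duplicate wells) in cell assay medium and were infected with 200 TCID50 HCoV 229E. Viral RNA was quantified by qPCR following a previously published protocol. Uninfected untreated and infected untreated controls ran in parallel. Percentage inhibition was recorded; EC50 is the concentration giving 50% of maximal effect.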

[3] = test system: COVID-19-related lethality; details: meta-regression, patients with MS and COVID-19, N = 5634, P = 0.035; cited from earlier work
[4] = a patient with MS; cited from earlier work

Row | SMILES | CC50 at 3 days [1] [µM] | CC50 at 2 days [2] [µM] | EC50 (HCoV 229E) [µM] | protective effect on COVID-19-related lethality (β) [3] | plasma concentration [4]
1 | Cc1oncc1C(=O)Nc1ccc(C(F)(F)F)cc1 [Leflunomide, leflunomide] | > 100 | > 100 |  |  | 
2 | CCC(CC)COC(=O)[C@H](C)N[P@](=O)(OC[C@H]1O[C@@](C#N)(c2ccc3c(N)ncnn23)[C@H](O)[C@@H]1O)Oc1ccccc1 [Remdesivir (blinded), remdesivir] | > 100 | > 100 | < 0.046 |  | 
3 | C/C(O)=C(\C#N)C(=O)Nc1ccc(C(F)(F)F)cc1 [Teriflunomide, teriflunomide] | > 100 | > 100 |  | −0.11 | 130 μM and 35 mg/L
